Results taken from ChEMBL document CHEMBL5058577, “EUbOPEN Chemogenomics Library 2 (Multiplex)” (2022).

System: Fibroblast
Experiment: Multiplex assay against human fibroblast
Format: toxicity, cell-based
Outline: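 Values for tubulin, mitochondrial-mass and membrane-permeability phenotypes are per cents of cells with healthy nuclei. These cells were identified by CellPathfinder machine-learning gating of live cells that had been stained at seeding with Hoechst33342, BioTracker Green Microtubule Cytoskeleton Dye, MitoTracker Red and Annexin V Alexa Fluor 680 and imaged on a CQ1 microscope at 37°C and 5% CO2 after compound addition. The gating first set Hoechst high-intensity objects apart from normal cells, then split normal cells into healthy, pyknosed or fragmented nuclei, and pyknosed cells into mitotic or apoptotic.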

[1] = 12 h, 1 µM, compound concentration 1 uM, replicate 1
[2] = 12 h, 1 µM, compound concentration 1 uM, replicate 2
[3] = 12 h, 10 µM, compound concentration 10 uM, replicate 1
[4] = 12 h, 10 µM, compound concentration 10 uM, replicate 2
[5] = 24 h, 1 µM, compound concentration 1 uM, replicate 1
[6] = 24 h, 1 µM, compound concentration 1 uM, replicate 2
[7] = 24 h, 10 µM, compound concentration 10 uM, replicate 1
[8] = 24 h, 10 µM, compound concentration 10 uM, replicate 2
[9] = 48 h, 1 µM, compound concentration 1 uM, replicate 1
[10] = 48 h, 1 µM, compound concentration 1 uM, replicate 2
[11] = 48 h, 10 µM, compound concentration 10 uM, replicate 1
[12] = 48 h, 10 µM, compound concentration 10 uM, replicate 2

## CCC(=O)OCC(=O)[C@@]1(OC(=O)CC)[C@@H](C)C[C@H]2[C@@H]3CCC4=CC(=O)C=C[C@]4(C)[C@@]3(Cl)[C@@H](O)C[C@@]21C [BECLOMETHASONE DIPROPIONATE]
[1]
  Population Apoptotic (%): 38%
  Population Fragmented Nuclei (%): 13%
  Population Healthy Nuclei (%): 73%
  Population Hoechst High Intensity Objects (%): 3%
  Population Membrane Permeable-Phenotype (%): 1%
  Population Mitochondria Different-Phenotype (%): 2%
  Population Mitotic Cells (%): 61%
  Population Normal (%): 96%
  Population Pyknosed Nuclei (%): 13%
  Population Tubulin-Different-Phenotype (%): 47%
  Total Cell Count: 135
[2]
  Population Apoptotic (%): 42%
  Population Fragmented Nuclei (%): 30%
  Population Healthy Nuclei (%): 40%
  Population Membrane Permeable-Phenotype (%): 5%
  Population Mitochondria Different-Phenotype (%): 10%
  Population Mitotic Cells (%): 57%
  Population Pyknosed Nuclei (%): 30%
  Population Tubulin-Different-Phenotype (%): 63%
  Total Cell Count: 155
[3]
  Population Apoptotic (%): 40%
  Population Fragmented Nuclei (%): 9%
  Population Healthy Nuclei (%): 69%
  Population Hoechst High Intensity Objects (%): 8%
  Population Membrane Permeable-Phenotype (%): 1%
  Population Mitochondria Different-Phenotype (%): 17%
  Population Mitotic Cells (%): 60%
  Population Normal (%): 91%
  Population Pyknosed Nuclei (%): 20%
  Population Tubulin-Different-Phenotype (%): 87%
  Total Cell Count: 157
[4]
  Population Fragmented Nuclei (%): 32%
  Population Healthy Nuclei (%): 42%
  Population Hoechst High Intensity Objects (%): 5%
  Population Membrane Permeable-Phenotype (%): 15%
  Population Mitochondria Different-Phenotype (%): 20%
  Population Mitotic Cells (%): 59%
  Population Normal (%): 94%
  Population Pyknosed Nuclei (%): 24%
  Population Tubulin-Different-Phenotype (%): 94%
  Total Cell Count: 96
[5]
  Population Apoptotic (%): 50%
  Population Fragmented Nuclei (%): 16%
  Population Healthy Nuclei (%): 65%
  Population Hoechst High Intensity Objects (%): 1%
  Population Membrane Permeable-Phenotype (%): 3%
  Population Mitochondria Different-Phenotype (%): 2%
  Population Mitotic Cells (%): 50%
  Population Normal (%): 98%
  Population Pyknosed Nuclei (%): 18%
  Population Tubulin-Different-Phenotype (%): 34%
  Total Cell Count: 134
[6]
  Population Apoptotic (%): 47%
  Population Fragmented Nuclei (%): 30%
  Population Healthy Nuclei (%): 45%
  Population Hoechst High Intensity Objects (%): 6%
  Population Membrane Permeable-Phenotype (%): 7%
  Population Mitochondria Different-Phenotype (%): 7%
  Population Mitotic Cells (%): 52%
  Population Normal (%): 93%
  Population Pyknosed Nuclei (%): 24%
  Population Tubulin-Different-Phenotype (%): 60%
  Total Cell Count: 150
[7]
  Population Apoptotic (%): 40%
  Population Fragmented Nuclei (%): 13%
  Population Healthy Nuclei (%): 66%
  Population Hoechst High Intensity Objects (%): 6%
  Population Membrane Permeable-Phenotype (%): 1%
  Population Mitochondria Different-Phenotype (%): 30%
  Population Mitotic Cells (%): 59%
  Population Normal (%): 93%
  Population Pyknosed Nuclei (%): 19%
  Population Tubulin-Different-Phenotype (%): 86%
  Total Cell Count: 148
[8]
  Population Apoptotic (%): 19%
  Population Fragmented Nuclei (%): 38%
  Population Healthy Nuclei (%): 40%
  Population Membrane Permeable-Phenotype (%): 15%
  Population Mitochondria Different-Phenotype (%): 12%
  Population Mitotic Cells (%): 80%
  Population Pyknosed Nuclei (%): 21%
  Population Tubulin-Different-Phenotype (%): 79%
  Total Cell Count: 104
[9]
  Population Apoptotic (%): 28%
  Population Fragmented Nuclei (%): 13%
  Population Healthy Nuclei (%): 56%
  Population Hoechst High Intensity Objects (%): 3%
  Population Membrane Permeable-Phenotype (%): 1%
  Population Mitochondria Different-Phenotype (%): 15%
  Population Mitotic Cells (%): 71%
  Population Normal (%): 96%
  Population Pyknosed Nuclei (%): 30%
  Population Tubulin-Different-Phenotype (%): 61%
  Total Cell Count: 132
[10]
  Population Apoptotic (%): 52%
  Population Fragmented Nuclei (%): 31%
  Population Healthy Nuclei (%): 41%
  Population Hoechst High Intensity Objects (%): 7%
  Population Membrane Permeable-Phenotype (%): 5%
  Population Mitochondria Different-Phenotype (%): 9%
  Population Mitotic Cells (%): 47%
  Population Normal (%): 92%
  Population Pyknosed Nuclei (%): 27%
  Population Tubulin-Different-Phenotype (%): 54%
  Total Cell Count: 143
[11]
  Population Apoptotic (%): 67%
  Population Fragmented Nuclei (%): 21%
  Population Healthy Nuclei (%): 54%
  Population Hoechst High Intensity Objects (%): 6%
  Population Membrane Permeable-Phenotype (%): 0%
  Population Mitochondria Different-Phenotype (%): 47%
  Population Mitotic Cells (%): 32%
  Population Normal (%): 93%
  Population Pyknosed Nuclei (%): 24%
  Population Tubulin-Different-Phenotype (%): 76%
  Total Cell Count: 162
[12]
  Population Apoptotic (%): 37%
  Population Fragmented Nuclei (%): 33%
  Population Healthy Nuclei (%): 33%
  Population Hoechst High Intensity Objects (%): 3%
  Population Membrane Permeable-Phenotype (%): 18%
  Population Mitochondria Different-Phenotype (%): 15%
  Population Mitotic Cells (%): 62%
  Population Normal (%): 96%
  Population Pyknosed Nuclei (%): 33%
  Population Tubulin-Different-Phenotype (%): 84%
  Total Cell Count: 99

## CN1CCN(c2ccc(Nc3c4ccccc4nc4ccccc34)cc2)CC1.Cl.Cl.O
[1]
  Population Apoptotic (%): 47%
  Population Fragmented Nuclei (%): 15%
  Population Healthy Nuclei (%): 69%
  Population Hoechst High Intensity Objects (%): 1%
  Population Membrane Permeable-Phenotype (%): 0%
  Population Mitochondria Different-Phenotype (%): 3%
  Population Mitotic Cells (%): 52%
  Population Normal (%): 98%
  Population Pyknosed Nuclei (%): 14%
  Population Tubulin-Different-Phenotype (%): 23%
  Total Cell Count: 135
[2]
  Population Apoptotic (%): 44%
  Population Fragmented Nuclei (%): 28%
  Population Healthy Nuclei (%): 56%
  Population Membrane Permeable-Phenotype (%): 5%
  Population Mitochondria Different-Phenotype (%): 5%
  Population Mitotic Cells (%): 56%
  Population Pyknosed Nuclei (%): 15%
  Population Tubulin-Different-Phenotype (%): 34%
  Total Cell Count: 160
[3]
  Population Apoptotic (%): 91%
  Population Fragmented Nuclei (%): 42%
  Population Healthy Nuclei (%): 49%
  Population Hoechst High Intensity Objects (%): 8%
  Population Membrane Permeable-Phenotype (%): 0%
  Population Mitochondria Different-Phenotype (%): 47%
  Population Mitotic Cells (%): 8%
  Population Normal (%): 91%
  Population Pyknosed Nuclei (%): 8%
  Population Tubulin-Different-Phenotype (%): 90%
  Total Cell Count: 158
[4]
  Population Apoptotic (%): 66%
  Population Fragmented Nuclei (%): 65%
  Population Healthy Nuclei (%): 29%
  Population Hoechst High Intensity Objects (%): 16%
  Population Membrane Permeable-Phenotype (%): 4%
  Population Mitochondria Different-Phenotype (%): 13%
  Population Mitotic Cells (%): 33%
  Population Normal (%): 83%
  Population Pyknosed Nuclei (%): 4%
  Population Tubulin-Different-Phenotype (%): 79%
  Total Cell Count: 177
[5]
  Population Apoptotic (%): 70%
  Population Fragmented Nuclei (%): 21%
  Population Healthy Nuclei (%): 65%
  Population Hoechst High Intensity Objects (%): 0%
  Population Membrane Permeable-Phenotype (%): 0%
  Population Mitochondria Different-Phenotype (%): 2%
  Population Mitotic Cells (%): 29%
  Population Normal (%): 99%
  Population Pyknosed Nuclei (%): 12%
  Population Tubulin-Different-Phenotype (%): 12%
  Total Cell Count: 139
[6]
  Population Apoptotic (%): 60%
  Population Fragmented Nuclei (%): 29%
  Population Healthy Nuclei (%): 57%
  Population Membrane Permeable-Phenotype (%): 3%
  Population Mitochondria Different-Phenotype (%): 7%
  Population Mitotic Cells (%): 40%
  Population Normal (%): 100%
  Population Tubulin-Different-Phenotype (%): 39%
  Total Cell Count: 155
[7]
  Population Apoptotic (%): 77%
  Population Fragmented Nuclei (%): 47%
  Population Healthy Nuclei (%): 39%
  Population Hoechst High Intensity Objects (%): 16%
  Population Membrane Permeable-Phenotype (%): 1%
  Population Mitochondria Different-Phenotype (%): 66%
  Population Mitotic Cells (%): 22%
  Population Normal (%): 83%
  Population Pyknosed Nuclei (%): 12%
  Population Tubulin-Different-Phenotype (%): 94%
  Total Cell Count: 206
[8]
  Population Apoptotic (%): 60%
  Population Fragmented Nuclei (%): 69%
  Population Healthy Nuclei (%): 27%
  Population Hoechst High Intensity Objects (%): 21%
  Population Membrane Permeable-Phenotype (%): 6%
  Population Mitochondria Different-Phenotype (%): 34%
  Population Mitotic Cells (%): 40%
  Population Normal (%): 78%
  Population Pyknosed Nuclei (%): 3%
  Population Tubulin-Different-Phenotype (%): 84%
  Total Cell Count: 205
[9]
  Population Apoptotic (%): 66%
  Population Fragmented Nuclei (%): 23%
  Population Healthy Nuclei (%): 70%
  Population Hoechst High Intensity Objects (%): 1%
  Population Membrane Permeable-Phenotype (%): 0%
  Population Mitochondria Different-Phenotype (%): 4%
  Population Mitotic Cells (%): 33%
  Population Normal (%): 98%
  Population Pyknosed Nuclei (%): 6%
  Population Tubulin-Different-Phenotype (%): 26%
  Total Cell Count: 144
[10]
  Population Apoptotic (%): 55%
  Population Fragmented Nuclei (%): 25%
  Population Healthy Nuclei (%): 68%
  Population Membrane Permeable-Phenotype (%): 1%
  Population Mitotic Cells (%): 44%
  Population Pyknosed Nuclei (%): 5%
  Total Cell Count: 157
[11]
  Population Apoptotic (%): 68%
  Population Fragmented Nuclei (%): 71%
  Population Healthy Nuclei (%): 15%
  Population Hoechst High Intensity Objects (%): 45%
  Population Membrane Permeable-Phenotype (%): 15%
  Population Mitochondria Different-Phenotype (%): 30%
  Population Mitotic Cells (%): 31%
  Population Normal (%): 54%
  Population Pyknosed Nuclei (%): 12%
  Population Tubulin-Different-Phenotype (%): 25%
  Total Cell Count: 235
[12]
  Population Apoptotic (%): 0%
  Population Fragmented Nuclei (%): 88%
  Population Healthy Nuclei (%): 11%
  Population Hoechst High Intensity Objects (%): 38%
  Population Membrane Permeable-Phenotype (%): 25%
  Population Mitochondria Different-Phenotype (%): 12%
  Population Mitotic Cells (%): 0%
  Population Normal (%): 61%
  Population Pyknosed Nuclei (%): 0%
  Population Tubulin-Different-Phenotype (%): 56%
  Total Cell Count: 236
